Assay results: ChEMBL document CHEMBL1759852, “A comparative study of proapoptotic potential of cyano analogues of boswellic acid and 11-keto-boswellic acid” (Eur J Med Chem, 2011)

Key:
HL-60 = assay: Cytotoxicity against human HL60 cells after 48 hrs by MTT assay; assay type: functional, cell-based; settings: HL-60, 48 h
Procedure, shortened: (§1)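 HL-60 (2 × 10^4/200 μl) or HeLa (1 × 10^4/200 μl) in RPMI-1640/MEM, 10% FCS, 37 °C, 5% CO2; treated 0.1–50 μM for 48 h, DMSO vehicle <0.2%. MTT added final 3 h; formazan dissolved in DMSO, OD 570 nm (reference 620 nm). IC50 as 50% viability versus untreated control; three experiments, CV <10%.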

HeLa = assay: Cytotoxicity against human HeLa cells after 48 hrs by MTT assay; assay type: functional, cell-based; procedure, shortened: as §1

Compound | IC50 (HL-60) | IC50 (HeLa)
C[C@H]1[C@H](C)CC[C@]2(C)CC[C@]3(C)C(=CC[C@@H]4[C@@]5(C)CC[C@@H](O)[C@](C)(C(=O)O)[C@@H]5CC[C@]43C)[C@H]12 [BOSWELLIC ACID] | 24 µM | 35 µM
C[C@H]1[C@H](C)CC[C@]2(C)CC[C@]3(C)C(=CC(=O)[C@@H]4[C@@]5(C)CC(C(N)=O)[C@H](O)[C@](C)(N)[C@@H]5CC[C@]43C)[C@H]12 (stereo partly drawn) | > 50 µM | > 50 µM
CC(=O)O[C@@H]1CC[C@@]2(C)[C@@H](CC[C@]3(C)[C@@H]2CC=C2[C@@H]4[C@@H](C)[C@H](C)CC[C@]4(C)CC[C@]23C)[C@@]1(C)C(=O)O | 10 µM | 22 µM
C[C@H]1[C@H](C)CC[C@]2(C)CC[C@]3(C)C(=CC[C@@H]4[C@@]5(C)CC(C(N)=O)[C@H](O)[C@](C)(N=C=O)[C@@H]5CC[C@]43C)[C@H]12 (stereo partly drawn) | > 50 µM | > 50 µM
CC(=O)O[C@@H]1CC[C@@]2(C)[C@@H](CC[C@]3(C)[C@@H]2C(=O)C=C2[C@@H]4[C@@H](C)[C@H](C)CC[C@]4(C)CC[C@]23C)[C@@]1(C)C(=O)O [AKBA] | 11 µM | 31 µM
CCCCOC(=O)[C@@]1(C)C(=O)CC[C@]2(C)[C@H]3C(=O)C=C4[C@@H]5[C@@H](C)[C@H](C)CC[C@]5(C)CC[C@@]4(C)[C@]3(C)CC[C@@H]12 | > 50 µM | > 50 µM
C[C@H]1[C@H](C)CC[C@]2(C)CC[C@]3(C)C(=CC[C@@H]4[C@@]5(C)CC(C(N)=O)[C@H](O)[C@](C)(C(=O)O)[C@@H]5CC[C@]43C)[C@H]12 (stereo partly drawn) | > 50 µM | > 50 µM
CCCCOC(=O)[C@@]1(C)[C@H](O)CC[C@@]2(C)[C@H]1CC[C@]1(C)[C@@H]2CC=C2[C@@H]3[C@@H](C)[C@H](C)CC[C@]3(C)CC[C@]21C | > 50 µM | > 50 µM
CCCCOC(=O)[C@@]1(C)C(=O)/C(=C\O)C[C@]2(C)[C@H]3CC=C4[C@@H]5[C@@H](C)[C@H](C)CC[C@]5(C)CC[C@@]4(C)[C@]3(C)CC[C@@H]12 | 33 µM | 44 µM
C[C@H]1[C@H](C)CC[C@]2(C)CC[C@]3(C)C(=CC(=O)[C@@H]4[C@@]5(C)CC[C@@H](O)[C@](C)(C(=O)O)[C@@H]5CC[C@]43C)[C@H]12 [11-KETO BOSWELLIC ACID] | 32 µM | 50 µM
CCCCOC(=O)[C@]1(C)[C@@H]2CC[C@]3(C)[C@H](CC=C4[C@@H]5[C@@H](C)[C@H](C)CC[C@]5(C)CC[C@]43C)[C@@]2(C)CC(C#N)[C@@H]1O (stereo partly drawn) | > 50 µM | > 50 µM
CCCCOC(=O)[C@@]1(C)C(=O)C(C#N)C[C@]2(C)[C@H]3CC=C4[C@@H]5[C@@H](C)[C@H](C)CC[C@]5(C)CC[C@@]4(C)[C@]3(C)CC[C@@H]12 (stereo partly drawn) | 14 µM | 35 µM
CCCCOC(=O)[C@]1(C)[C@@H]2CC[C@]3(C)[C@H](CC=C4[C@@H]5[C@@H](C)[C@H](C)CC[C@]5(C)CC[C@]43C)[C@@]2(C)CC[C@H]1OC(C)=O | 28 µM | > 50 µM
CCCCOC(=O)[C@@]1(C)c2oncc2C[C@@]2(C)[C@H]1CC[C@]1(C)[C@@H]2C(=O)C=C2[C@@H]3[C@@H](C)[C@H](C)CC[C@]3(C)CC[C@]21C | 33 µM | > 50 µM
CCCCOC(=O)[C@]1(C)[C@@H]2CC[C@]3(C)[C@H](C(=O)C=C4[C@@H]5[C@@H](C)[C@H](C)CC[C@]5(C)CC[C@]43C)[C@@]2(C)CC(C#N)[C@@H]1O (stereo partly drawn) | 14 µM | 30 µM
CCCCOC(=O)[C@@]1(C)C(=O)/C(=C\O)C[C@]2(C)[C@H]3C(=O)C=C4[C@@H]5[C@@H](C)[C@H](C)CC[C@]5(C)CC[C@@]4(C)[C@]3(C)CC[C@@H]12 | 5 µM | > 50 µM
C[C@H]1[C@H](C)CC[C@]2(C)CC[C@]3(C)C(=CC[C@@H]4[C@@]5(C)CC(C(N)=O)[C@H](O)[C@](C)(N)[C@@H]5CC[C@]43C)[C@H]12 (stereo partly drawn) | 37 µM | > 50 µM
C[C@H]1[C@H](C)CC[C@]2(C)CC[C@]3(C)C(=CC(=O)[C@@H]4[C@@]5(C)CC(C(N)=O)[C@H](O)[C@](C)(C(=O)O)[C@@H]5CC[C@]43C)[C@H]12 (stereo partly drawn) | > 50 µM | > 50 µM
CCCCOC(=O)[C@]1(C)[C@@H]2CC[C@]3(C)[C@H](C(=O)C=C4[C@@H]5[C@@H](C)[C@H](C)CC[C@]5(C)CC[C@]43C)[C@@]2(C)CC[C@H]1OC(C)=O | 30 µM | 40 µM
CCCCOC(=O)[C@@]1(C)C(=O)CC[C@]2(C)[C@H]3CC=C4[C@@H]5[C@@H](C)[C@H](C)CC[C@]5(C)CC[C@@]4(C)[C@]3(C)CC[C@@H]12 | > 50 µM | > 50 µM
C[C@H]1[C@H](C)CC[C@]2(C)CC[C@]3(C)C(=CC(=O)[C@@H]4[C@@]5(C)CC(C(N)=O)[C@H](O)[C@](C)(N=C=O)[C@@H]5CC[C@]43C)[C@H]12 (stereo partly drawn) | 24 µM | 45 µM
CCCCOC(=O)[C@@]1(C)c2oncc2C[C@@]2(C)[C@H]1CC[C@]1(C)[C@@H]2CC=C2[C@@H]3[C@@H](C)[C@H](C)CC[C@]3(C)CC[C@]21C | 50 µM | 50 µM
CCCCOC(=O)[C@@]1(C)C(=O)C(C#N)C[C@]2(C)[C@H]3C(=O)C=C4[C@@H]5[C@@H](C)[C@H](C)CC[C@]5(C)CC[C@@]4(C)[C@]3(C)CC[C@@H]12 (stereo partly drawn) | 11 µM | 17 µM
CCCCOC(=O)[C@@]1(C)[C@H](O)CC[C@@]2(C)[C@H]1CC[C@]1(C)[C@@H]2C(=O)C=C2[C@@H]3[C@@H](C)[C@H](C)CC[C@]3(C)CC[C@]21C | 34 µM | 50 µM
